The nature of data set [1]: folding enthalpy; higher = less favourable; fluorescence melt of hairpins on a sequencing array, two-state fit. Particulars: sodium 0.088 M. The gist of the method:
(§1)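 On a sequenced MiSeq flow cell, library hairpins with annealed Cy3 and quencher oligos were imaged for Cy3 fluorescence in 2.5 °C steps up to 60 °C, in 50 mM Na-HEPES pH 8.0, 25 mM NaCl. Normalisation used pre-quench Cy3 and control constructs. Bootstrapped two-state fits gave melting temperature and folding enthalpy, combined by inverse variance across four replicates and with fitted temperatures raised by 9.35 °C to match UV melts.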

A short description of data set [2]: melting temperature; fluorescence melt of hairpins on a sequencing array, two-state fit, raised by 9.35 °C to match UV melts. Particulars: sodium 0.088 M. The gist of the method:
as §1

GTTTGTCGAAAGACAAC (((.(((....)))))): the folding enthalpy in data set [1] was -14.3 kcal/mol. Further, in data set [2], the Tm worked out at 47.5 °C.
For GTTTGTCGAAAGACCAAC (((.(((....))).))) the same measures were -26.1 kcal/mol and 37.9 °C.
In the case of GTTTGTCGAAAGACTAAC (((.(((....))).))), in data set [1], the folding enthalpy is -23.9 kcal/mol. Besides, the Tm in data set [2] amounted to 45.8 °C.
Take GTTTGTGGAAACGTAAAC ((((..(....)..)))): in data set [1], the folding enthalpy is -13.6 kcal/mol. Moreover, the Tm in data set [2] amounted to 29.1 °C.
As for GTTTTACGAAAGTACAAC (((.(((....))).))), the folding enthalpy in data set [1] was -25.8 kcal/mol. Further, in data set [2], the Tm is 35.5 °C.
With GTTTTAGGAAACTAAAAC (((((((....))))))), the folding enthalpy in data set [1] was -41.9 kcal/mol. For the same sequence, the Tm in data set [2] came out at 48.4 °C.
In the case of GTTTTAGGAAACTAGAAC (((.(((....))).))), the folding enthalpy in data set [1] is -11.5 kcal/mol. For the same sequence, the Tm in data set [2] was 27.9 °C.
As for GTTTTAGGAAACTGAAAC ((((.((....)).)))), the folding enthalpy in data set [1] was -22.1 kcal/mol. Besides, the Tm in data set [2] amounted to 35.2 °C.
As for GTTTTCGAAAGAAAAC ((((((....)))))), in data set [1], the folding enthalpy was -29.2 kcal/mol. Further, the Tm in data set [2] came to 57.4 °C.
With GTTTTCGGAAACGAAGAC ((.((((....)))).)), the folding enthalpy in data set [1] was -28.8 kcal/mol. Also, the Tm in data set [2] came to 42.5 °C.
Take GTTTTCTCGAAAGAGAAC (((..(((....)))))): the folding enthalpy in data set [1] was -15.3 kcal/mol. For the same sequence, in data set [2], the Tm came to 34.7 °C.
On to GTTTTGCGAAAGCATAAC (((.(((....))).))), for which the folding enthalpy in data set [1] was -25.4 kcal/mol. Also, the Tm in data set [2] amounted to 45.3 °C.
Turning to GTTTTGGCGAAAGCCAAC (((..(((....)))))), the folding enthalpy in data set [1] is -8.06 kcal/mol. Moreover, the Tm in data set [2] is 38.6 °C.
GTTTTGGGAAACCGAAAC ((((.((....)).)))): the folding enthalpy in data set [1] is -38.3 kcal/mol. Also, the Tm in data set [2] is 45.7 °C.
As for GTTTTGGGAAACTGAAAC ((((..(....)..)))), the folding enthalpy in data set [1] was -12.2 kcal/mol. The Tm in data set [2] worked out at 31.4 °C.
For the sequence GTTTTTCGAAAGAATAAC (((.(((....))).))), the folding enthalpy in data set [1] is -28.1 kcal/mol. Further, in data set [2], the Tm worked out at 34.7 °C.
For GTTTTTGGAAACAGAAAC ((((.((....)).)))) the same measures were -28.1 kcal/mol and 32.7 °C.
TAAACGAAAGTTTA (((((....))))): in data set [1], the folding enthalpy is -15.4 kcal/mol. In data set [2], the Tm worked out at 41.5 °C.
On to TACCTGAAAAGGTA (((((....))))), for which the folding enthalpy in data set [1] is -14.8 kcal/mol. The Tm in data set [2] was found to be 41.3 °C.
Regarding TACGAGAAATCGTA (((((....))))), in data set [1], the folding enthalpy is -14.9 kcal/mol. Also, the Tm in data set [2] worked out at 37.5 °C.
For TACTCGAAAGAGTA (((((....))))) the same measures were -18.1 kcal/mol and 47.1 °C.
For TAGCAGAAATGCTA (((((....))))), the folding enthalpy in data set [1] is -14 kcal/mol. Besides, the Tm in data set [2] was 38.1 °C.
For TAGCGGAAACGCTA (((((....))))), the folding enthalpy in data set [1] was -15.9 kcal/mol. The Tm in data set [2] stood at 54.3 °C.
For TAGGGGAAACCCTA (((((....))))), the folding enthalpy in data set [1] was -15.3 kcal/mol. Further, the Tm in data set [2] was 40.2 °C.
As to TATCTGAAAAGATA (((((....))))), the folding enthalpy in data set [1] is -11.5 kcal/mol. In data set [2], the Tm worked out at 29.8 °C.
On to TATGTGAAAACATA (((((....))))), for which, in data set [1], the folding enthalpy is -12.4 kcal/mol. Further, the Tm in data set [2] amounted to 35.3 °C.
For TATTGGAAACAATA (((((....))))), the folding enthalpy in data set [1] is -5.94 kcal/mol. Further, in data set [2], the Tm is 25.5 °C.
For TCAAGGAAACTTGA (((((....))))) the same measures were -8.95 kcal/mol and 32 °C.
For TCACGGAAACGTGA (((((....))))) the same measures were -19.9 kcal/mol and 50.9 °C.
Regarding TCCCGGAAACGGGA (((((....))))), the folding enthalpy in data set [1] was -19.7 kcal/mol. For the same sequence, the Tm in data set [2] came to 60.7 °C.
For TCCGAGAAATCGGA (((((....))))) the same measures were -19.6 kcal/mol and 46.4 °C.
In the case of TCCGGGAAACCGGA (((((....))))), in data set [1], the folding enthalpy is -20.2 kcal/mol. Also, in data set [2], the Tm was found to be 53.2 °C.
Turning to TCCGTGAAAACGGA (((((....))))), the folding enthalpy in data set [1] was -18 kcal/mol. For the same sequence, the Tm in data set [2] worked out at 53.8 °C.
Take TCCTCGAAAGAGGA (((((....))))): the folding enthalpy in data set [1] is -17.6 kcal/mol. Moreover, the Tm in data set [2] worked out at 52.7 °C.
For TCGAGGAAACTCGA (((((....))))) the same measures were -18.8 kcal/mol and 48 °C.
For TCGCAGAAATGCGA (((((....))))), the folding enthalpy in data set [1] is -17.1 kcal/mol. In addition, in data set [2], the Tm amounted to 54.4 °C.
For TCTTGGAAACAAGA (((((....))))), in data set [1], the folding enthalpy is -11.1 kcal/mol. The Tm in data set [2] was determined as 35.7 °C.
As for TGCTGGAAACAGCA (((((....))))), in data set [1], the folding enthalpy was -19.4 kcal/mol. For the same sequence, the Tm in data set [2] amounted to 53.1 °C.
On the same counts, the results for TGCTTGAAAAAGCA (((((....))))) are -8.9 kcal/mol and 47.9 °C.
For TGGATGAAAATCCA (((((....))))) the same measures were -17.8 kcal/mol and 46.1 °C.
On to TGTGGGAAACCACA (((((....))))), for which the folding enthalpy in data set [1] was -20.5 kcal/mol. In data set [2], the Tm is 49.6 °C.
On to TTACCGAAAGGTAA (((((....))))), for which the folding enthalpy in data set [1] is -16.7 kcal/mol. Also, the Tm in data set [2] stood at 50.4 °C.
As for TTCTGGAAACAGAA (((((....))))), in data set [1], the folding enthalpy is -15.6 kcal/mol. For the same sequence, in data set [2], the Tm is 35.4 °C.
Take TTGCGGAAACGCAA (((((....))))): the folding enthalpy in data set [1] is -18.1 kcal/mol. Moreover, the Tm in data set [2] is 57.6 °C.
For TTGGAGAAATCCAA (((((....))))) the same measures were -11.1 kcal/mol and 35.5 °C.
Turning to TTGGGGAAACCCAA (((((....))))), the folding enthalpy in data set [1] was -17.4 kcal/mol. Besides, the Tm in data set [2] turned out to be 43.4 °C.
For TTGTCGAAAGACAA (((((....))))) the same measures were -18.1 kcal/mol and 55 °C.
For the sequence TTTACGAAAGTAAA (((((....))))), in data set [1], the folding enthalpy is -13.5 kcal/mol. Also, in data set [2], the Tm was found to be 42.7 °C.
For TTTCAGAAATGAAA (((((....))))) the same measures were -5.49 kcal/mol and 18 °C.

The record behind these values is the array DNA melting data of Ke et al. (doi:10.1101/2024.01.08.574731).
